Results taken from PMC6605687 (The Journal of General Physiology, 2019).
Where a chain is given by its changes, count along the chain named. Entries after “also recorded” stand apart in the source; their conditions may differ. Like-named read-outs stand apart in the source and are kept apart here.

Tests used:
Format in all cases: cell-based
[1] = target: T1, rat P2X2 receptor (rP2X2R) WT (Rattus norvegicus, UniProt P49653); details: for Apparent affinity / potency (in words) / Efficacy (in words) / Macroscopic currents elicited (in words): WT P2X2Rs; for Apparent affinity / potency (in words) / Efficacy (in words): compared with ATP; for Fold increase in EC50 (reduced apparent affinity) compared with ATP: agonist versus ATP; for Reduction in efficacy: relative to ATP; for Imax agonist/Imax ATP (%): maximal current compared to that elicited by 1 mM of ATP, same cell; for Macroscopic currents elicited (in words): concentrations of up to 1 mM
T1 sequence (P49653 1-472): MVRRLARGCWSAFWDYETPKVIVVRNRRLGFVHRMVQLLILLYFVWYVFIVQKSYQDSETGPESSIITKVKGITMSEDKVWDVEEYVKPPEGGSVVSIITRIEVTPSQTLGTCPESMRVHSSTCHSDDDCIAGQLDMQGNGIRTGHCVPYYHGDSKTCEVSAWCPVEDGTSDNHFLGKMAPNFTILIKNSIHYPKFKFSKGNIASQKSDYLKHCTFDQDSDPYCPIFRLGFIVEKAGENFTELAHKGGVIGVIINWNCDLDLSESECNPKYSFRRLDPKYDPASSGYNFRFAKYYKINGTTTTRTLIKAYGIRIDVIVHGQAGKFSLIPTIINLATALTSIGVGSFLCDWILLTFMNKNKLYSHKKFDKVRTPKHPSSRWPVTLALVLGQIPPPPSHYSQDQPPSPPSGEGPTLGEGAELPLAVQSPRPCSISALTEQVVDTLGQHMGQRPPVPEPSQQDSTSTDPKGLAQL
Summary of the method: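 Collagenase-digested Xenopus oocytes were injected with WT rP2X2 mRNA (30 ng) and kept in L-15 at 18°C. Two-electrode voltage clamp was done 1–2 days later at −40 mV in ND96 (pH 7.4). Agonists were freshly dissolved in ND96 at pH 7.4. Responses were normalised to 1 mM ATP current in the same cell, and Hill fits gave EC50 and nH. Relative efficacy is the agonist maximal current versus 1 mM ATP. Results are mean ± SEM, compared by one-way ANOVA with Dunnett's test.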

rP2X2 Val70Vah = target: T2, rP2X2 Val70Vah (Rattus norvegicus, UniProt P49653); assay: Two-electrode voltage clamp, oocytes expressing rP2X2 Val70Vah
T2 sequence (P49653 1-472): T1 sequence (P49653 1-472)

rP2X2 Thr184Ser = target: T3, rP2X2 Thr184Ser (Rattus norvegicus, UniProt P49653, T184S); assay: Two-electrode voltage clamp, oocytes expressing rP2X2 Thr184Ser
T3 sequence (P49653 1-472 T184S): T1 sequence (P49653 1-472) with T184S
Summary of the method: (§1)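 Mutations were made by site-directed mutagenesis. Xenopus oocytes were injected with rP2X2 mRNA and incubated in L-15 at 18°C. Two-electrode voltage clamp was done 1–2 days later at −40 mV under ND96 perfusion (pH 7.4). ATP concentration-response currents were normalised and fitted to a one-component Hill equation for EC50 and Hill coefficient. Results are mean ± SEM, tested by one-way ANOVA with Dunnett's test against WT.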

rP2X2 Thr184Val = target: T4, rP2X2 Thr184Val (Rattus norvegicus, UniProt P49653, T184V); assay: Two-electrode voltage clamp, oocytes expressing rP2X2 Thr184Val
T4 sequence (P49653 1-472 T184V): T1 sequence (P49653 1-472) with T184V
Summary of the method: as §1

rP2X2 Ile185Val = target: T5, rP2X2 Ile185Val (Rattus norvegicus, UniProt P49653, I185V); assay: Two-electrode voltage clamp, oocytes expressing rP2X2 Ile185Val
T5 sequence (P49653 1-472 I185V): T1 sequence (P49653 1-472) with I185V
Summary of the method: as §1

rP2X2 Ile185Vah = target: T6, rP2X2 Ile185Vah (Rattus norvegicus, UniProt P49653); assay: Two-electrode voltage clamp, oocytes expressing rP2X2 Ile185Vah; details: Ile185Vah, mean ± SEM
T6 sequence (P49653 1-472): T1 sequence (P49653 1-472)
Summary of the method: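 The backbone ester was introduced by nonsense suppression. TAG-mutant rP2X2 mRNA was co-injected into Xenopus oocytes with tRNA enzymatically aminoacylated with 2-hydroxyisovaleric acid. Uncharged tRNA co-injection served as the negative control. After incubation at 18°C, two-electrode voltage clamp was done at −40 mV in ND96 (pH 7.4). ATP concentration-response data were normalised and Hill-fitted for EC50 and nH, given as mean ± SEM.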

rP2X2-3T receptors = target: T7, rP2X2-3T receptors (Rattus norvegicus, UniProt P49653, C348T/C430T/C9T); assay: Single channel outside-out patch-clamp recordings, HEK-293 cells; details: agonist 1 µM, mean ± SEM
T7 sequence (P49653 1-472 C9T/C348T/C430T): T1 sequence (P49653 1-472) with C9T, C348T, C430T
Summary of the method: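 HEK-293 cells were co-transfected by calcium phosphate with rP2X2-3T DNA plus GFP DNA to mark transfected cells, then recorded within 24 h. Outside-out patches were held at −120 mV. Pipette contained 147 NaF, 10 EGTA and 10 HEPES (mM, pH 7.3). Agonist at 1, 10 or 100 µM in extracellular saline (pH 7.3) was applied by fast perfusion for 10 s per 12-s sweep, at 1-min intervals. Amplitudes came from Gaussian fits to all-points histograms, with 2–5 sweeps averaged per patch.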

[2] = WT rP2X2R, Xenopus oocytes, −40 mV, mean ± SEM

Structure (SMILES)	Apparent affinity / potency (in words) [1]	Efficacy (in words) [1]	EC50 [1] [µM]	Fold increase in EC50 (reduced apparent affinity) compared with ATP ([1]; WT rP2X2R)	nH (Hill coefficient) ([1]; WT rP2X2R, mean ± SEM)	Imax agonist/Imax ATP (%) ([1]; WT rP2X2R)	other results
Nc1ncnc2c1ncn2[C@@H]1O[C@H](COP(=O)(O)OP(=O)(O)OP(=O)(O)O)[C@@H](O)[C@@H]1O [Ara-ATP, Ara-adenosine 5′-triphosphate]	lower apparent affinity than ATP	greatly reduced efficacy	–	–	–	–	EC50 [1, 2]: > 100 µM
Nc1ncnc2c1ncn2[C@H]1CC[C@@H](COP(=O)(O)OP(=O)(O)OP(=O)(O)O)O1 [C2′-C3′-ddATP, 2′,3′-dideoxyadenosine-5′-triphosphate]	even less potent agonist; also recorded: further decreased apparent affinity and efficacy	–	–	–	–	–	–
Nc1ncnc2c1ncn2[C@@H]1O[C@H](COP(=O)(O)OP(=O)(O)OP(=O)(O)O)[C@@H](O)[C@H]1F [C2′-F-dATP, 2′-fluoro-2′-deoxyadenosine-5′-triphosphate]	–	–	52 ± 6	twofold	2.1 ± 0.1	60 ± 2	Reduction in efficacy ([1]; WT rP2X2R): ~40%
Nc1ncnc2c1ncn2[C@H]1C[C@H](O)[C@@H](COP(=O)(O)OP(=O)(O)OP(=O)(O)O)O1 [C2′-dATP, 2′-deoxyadenosine-5′-triphosphate]	–	–	> 300	–	–	–	–
Nc1ncnc2c1ncn2[C@@H]1O[C@H](COP(=O)(O)OP(=O)(O)OP(=O)(O)O)C[C@H]1O [C3′-dATP, 3′-deoxyadenosine-5′-triphosphate]	–	–	83 ± 4	threefold	2.6 ± 0.1	67 ± 2	Reduction in efficacy ([1]; WT rP2X2R): ~30%
Nc1ccn([C@@H]2O[C@H](COP(=O)(O)OP(=O)(O)OP(=O)(O)O)[C@@H](O)[C@H]2O)c(=O)n1 [CTP, Cytidine 5′-triphosphate]	–	did not alter efficacy; also recorded: ATP-like efficacy	370 ± 30	–	–	105 ± 4	nH (Hill coefficient) (rP2X2 Val70Vah; Val70Vah): 2.6 ± 0.1; Fold increase in EC50, Val70Vah versus WT (rP2X2 Val70Vah; Val70Vah compared with WT): fivefold; EC50 (rP2X2 Val70Vah; Val70Vah, mean ± SEM): 2000 µM; EC50 (rP2X2 Thr184Ser): 156 ± 30 µM; EC50 (rP2X2 Thr184Val): 11700 µM; Fold increase in EC50 (reduction in sensitivity), Thr184Val versus WT (rP2X2 Thr184Val; Thr184Val compared with WT): ~30 fold; EC50 (rP2X2 Ile185Val): 144 ± 30 µM; EC50 (rP2X2 Ile185Vah): 1100 µM
O=P(O)(O)OP(=O)(O)OP(=O)(O)OC[C@H]1O[C@@H](n2cnc3c(O)ncnc32)[C@H](O)[C@@H]1O [ITP, Inosine 5′-triphosphate]	–	–	–	–	–	–	Macroscopic currents elicited (in words) [1]: failed to evoke any currents
Nc1ncnc2c1ncn2[C@@H]1O[C@@]2(COP(=O)(O)OP(=O)(O)OP(=O)(O)O)CO[C@@H]1[C@@H]2O [LNA-ATP, locked nucleic acid–ATP]	apparent affinity indistinguishable from ATP; also recorded: ATP-like apparent affinity	significantly reduced efficacy; also recorded: only a minor decrease in efficacy	–	–	1.8 ± 0.1	66 ± 1	EC50 [1, 2]: 27 ± 1 µM; SDopen (SD of the open state amplitude) (rP2X2-3T receptors): 1.03 ± 0.1; Unitary current (rP2X2-3T receptors; outside-out patch, −120 mV): −3.58 ± 0.4 pA
Nc1ncnc2c1ncn2[C@@H](CO)O[C@@H](CO)COP(=O)(O)OP(=O)(O)OP(=O)(O)O [UNA-ATP, unlocked nucleic acid–ATP]	–	–	–	–	–	–	Macroscopic currents elicited (in words) [1]: failed to elicit macroscopic currents; also recorded: does not elicit macroscopic current responses; also recorded: did not act as an agonist
O=c1ccn([C@@H]2O[C@H](COP(=O)(O)OP(=O)(O)OP(=O)(O)O)[C@@H](O)[C@H]2O)c(=O)[nH]1 [UTP, uridine 5′-triphosphate]	–	significantly reduced efficacy	12000	400 fold	–	–	–
